# Experimental data reported in ChEMBL document CHEMBL4020721 (Eur J Med Chem, 2017).
# Experiments:
# [1] = Drug recovery in monkey liver microsomes at 1 uM measured after 30 mins by LC-MS/MS analysis
# [2] = Intrinsic clearance in human liver microsomes assessed per mg protein at 1 uM preincubated for 5 mins followed by NADPH addition measured after 5 to 30 mins by LC-MS/MS analysis; format: ADME, microsome; settings: read-out: CLH
# In short: (§1)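 Microsomes (0.5 mg/ml) with 1 µM compound were preincubated 5 min at 37°C in 100 mM phosphate buffer pH 7.4, then started with 1 mM NADPH. Samples were taken at 0, 5, 10 and 30 min, quenched with acetonitrile/tinidazole and run by LC-MS/MS. CLint = k / microsomal protein concentration. Midazolam was the positive control.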
# CYP2C19 [3] = target: T1, CYP2C19 (Homo sapiens, UniProt P33261); assay: Reversible inhibition of CYP2C19 in human liver microsomes at 10 uM after 20 mins in presence of NADPH by LC-MS/MS analysis; format: ADME; settings: liver microsomes
# T1 sequence (P33261 whole entry): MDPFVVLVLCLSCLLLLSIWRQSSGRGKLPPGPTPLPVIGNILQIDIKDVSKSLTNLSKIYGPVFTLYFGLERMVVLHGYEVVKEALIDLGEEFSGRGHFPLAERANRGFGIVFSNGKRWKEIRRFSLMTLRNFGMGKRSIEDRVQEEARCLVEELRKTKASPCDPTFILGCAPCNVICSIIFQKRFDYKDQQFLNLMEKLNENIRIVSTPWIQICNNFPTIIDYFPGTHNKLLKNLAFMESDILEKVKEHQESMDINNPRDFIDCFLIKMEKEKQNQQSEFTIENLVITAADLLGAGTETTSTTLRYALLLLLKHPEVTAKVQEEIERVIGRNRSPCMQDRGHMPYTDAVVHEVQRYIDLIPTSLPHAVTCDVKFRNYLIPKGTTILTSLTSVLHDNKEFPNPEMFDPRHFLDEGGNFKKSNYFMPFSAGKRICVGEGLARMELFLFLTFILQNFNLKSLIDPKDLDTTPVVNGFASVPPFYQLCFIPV
# CYP1A2 [4] = target: T2, CYP1A2 (Homo sapiens, UniProt P05177); assay: Reversible inhibition of CYP1A2 in human liver microsomes at 10 uM after 20 mins in presence of NADPH by LC-MS/MS analysis; format: ADME
# T2 sequence (P05177 whole entry): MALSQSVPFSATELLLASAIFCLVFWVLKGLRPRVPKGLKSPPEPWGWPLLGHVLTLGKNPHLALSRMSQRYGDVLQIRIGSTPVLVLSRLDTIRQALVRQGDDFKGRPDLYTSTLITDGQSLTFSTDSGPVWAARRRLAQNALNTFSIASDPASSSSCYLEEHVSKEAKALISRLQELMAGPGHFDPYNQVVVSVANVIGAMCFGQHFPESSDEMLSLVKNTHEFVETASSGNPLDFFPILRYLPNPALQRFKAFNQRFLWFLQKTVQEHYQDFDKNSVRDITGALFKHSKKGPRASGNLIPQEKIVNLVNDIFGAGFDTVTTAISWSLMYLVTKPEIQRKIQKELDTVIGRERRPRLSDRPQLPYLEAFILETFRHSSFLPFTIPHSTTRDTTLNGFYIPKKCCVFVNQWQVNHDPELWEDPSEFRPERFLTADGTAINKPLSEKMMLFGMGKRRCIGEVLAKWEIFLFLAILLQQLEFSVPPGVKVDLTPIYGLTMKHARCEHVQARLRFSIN
# [5] = Intrinsic clearance in monkey liver microsomes assessed per mg protein at 1 uM preincubated for 5 mins followed by NADPH addition measured after 5 to 30 mins by LC-MS/MS analysis; settings: liver microsomes; read-out: CLH
# Cytochrome P450 3A4 = Cytochrome P450 3A4 (Homo sapiens, UniProt P08684); assay: (§2) Time dependent irreversible inhibition of CYP3A4 in human liver microsomes at 10 uM preincubated with compound followed by NADPH addition by LC-MS/MS analysis; format: ADME; settings: microsomes, 10 µM
# Sequence of Cytochrome P450 3A4 (P08684 whole entry): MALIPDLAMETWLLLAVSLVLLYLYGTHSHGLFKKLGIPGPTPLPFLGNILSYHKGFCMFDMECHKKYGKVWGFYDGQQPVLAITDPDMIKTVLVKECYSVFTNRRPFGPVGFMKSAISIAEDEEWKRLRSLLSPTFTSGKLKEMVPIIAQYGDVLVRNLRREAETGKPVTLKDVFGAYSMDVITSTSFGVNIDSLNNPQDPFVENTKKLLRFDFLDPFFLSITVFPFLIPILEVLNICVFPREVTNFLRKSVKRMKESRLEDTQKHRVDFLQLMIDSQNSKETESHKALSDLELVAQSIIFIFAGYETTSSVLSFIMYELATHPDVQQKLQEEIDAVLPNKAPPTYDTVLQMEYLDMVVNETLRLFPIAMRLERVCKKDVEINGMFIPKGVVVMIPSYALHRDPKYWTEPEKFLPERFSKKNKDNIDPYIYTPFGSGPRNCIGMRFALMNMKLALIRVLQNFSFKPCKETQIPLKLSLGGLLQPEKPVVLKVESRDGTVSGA
# In short: (§3)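 HLM (0.2 mg/ml) with 10 µM compound were preincubated 0, 5, 10 or 20 min at 37°C with 1 mM NADPH or PBS. Substrate cocktail (halved concentrations) plus NADPH was then added for 10 min. Metabolites were measured by LC-MS/MS. Kobs is the slope of relative activity versus preincubation time.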
# [6] = Intrinsic clearance in rat liver microsomes assessed per mg protein at 1 uM preincubated for 5 mins followed by NADPH addition measured after 5 to 30 mins by LC-MS/MS analysis; format: ADME, microsome; settings: read-out: CLH
# In short: as §1
# [7] = Drug recovery in human liver microsomes at 1 uM measured after 30 mins by LC-MS/MS analysis; format: ADME, microsome; settings: liver microsomes, read-out: Drug recovery
# In short: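 Liver microsomes (0.5 mg/ml) were incubated with 1 µM compound at 37°C in 100 mM phosphate buffer pH 7.4 without NADPH for 30 min. Reactions were quenched with acetonitrile/tinidazole internal standard and analysed by LC-MS/MS. Recovery (%) was taken from the compound/internal standard peak area ratio.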
# SNU-5 = assay: Growth inhibition of human SNU5 cells after 72 hrs by CCK-8 assay; format: functional, cell-based
# CYP2D6 [8] = target: T3, CYP2D6 (Homo sapiens, UniProt P10635); assay: Reversible inhibition of CYP2D6 in human liver microsomes at 10 uM after 20 mins in presence of NADPH by LC-MS/MS analysis; format: ADME; settings: liver microsomes
# T3 sequence (P10635 whole entry): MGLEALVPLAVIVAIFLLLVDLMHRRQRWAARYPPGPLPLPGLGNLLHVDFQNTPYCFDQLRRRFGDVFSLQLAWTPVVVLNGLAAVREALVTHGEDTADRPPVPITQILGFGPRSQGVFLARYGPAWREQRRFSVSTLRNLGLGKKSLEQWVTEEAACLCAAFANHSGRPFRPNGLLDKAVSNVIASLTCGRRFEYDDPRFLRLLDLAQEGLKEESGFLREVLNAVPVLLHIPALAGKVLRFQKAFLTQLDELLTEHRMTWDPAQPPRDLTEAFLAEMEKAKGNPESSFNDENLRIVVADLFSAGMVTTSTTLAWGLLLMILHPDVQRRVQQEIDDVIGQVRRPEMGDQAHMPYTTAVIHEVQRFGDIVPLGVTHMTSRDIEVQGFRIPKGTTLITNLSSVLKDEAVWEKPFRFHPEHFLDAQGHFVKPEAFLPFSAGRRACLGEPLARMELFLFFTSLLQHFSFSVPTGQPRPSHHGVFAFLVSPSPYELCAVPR
# CYP2C9 [9] = target: T4, CYP2C9 (Homo sapiens, UniProt P11712); assay: Reversible inhibition of CYP2C9 in human liver microsomes at 10 uM after 20 mins by in presence of NADPH LC-MS/MS analysis; format: ADME; settings: liver microsomes
# T4 sequence (P11712 whole entry): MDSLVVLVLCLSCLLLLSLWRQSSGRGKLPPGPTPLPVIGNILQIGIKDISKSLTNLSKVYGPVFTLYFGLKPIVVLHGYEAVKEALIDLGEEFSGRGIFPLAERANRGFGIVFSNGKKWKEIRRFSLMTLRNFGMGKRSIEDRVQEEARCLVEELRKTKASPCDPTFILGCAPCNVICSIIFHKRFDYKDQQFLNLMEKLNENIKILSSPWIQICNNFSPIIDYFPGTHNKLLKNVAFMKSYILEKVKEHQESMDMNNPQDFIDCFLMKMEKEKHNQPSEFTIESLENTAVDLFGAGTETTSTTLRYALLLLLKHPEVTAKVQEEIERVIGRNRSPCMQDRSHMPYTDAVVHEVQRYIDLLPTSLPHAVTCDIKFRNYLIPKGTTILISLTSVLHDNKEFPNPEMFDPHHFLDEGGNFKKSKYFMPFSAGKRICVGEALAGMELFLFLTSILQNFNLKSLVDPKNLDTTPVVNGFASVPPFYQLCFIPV
# NCI-H1993 = assay: Growth inhibition of human NCI-H1993 cells after 72 hrs by CCK-8 assay; format: functional, cell-based; settings: Homo sapiens, NCI-H1993, 72 h
# [10] = (§4) Drug recovery in rat liver microsomes at 1 uM measured after 30 mins by LC-MS/MS analysis; format: ADME, microsome; settings: liver microsomes, read-out: Drug recovery
# CYP3A4 [11] = target: T5, CYP3A4 (Homo sapiens, UniProt P08684); assay: Reversible inhibition of CYP3A4 in human liver microsomes at 10 uM after 20 mins in presence of NADPH by LC-MS/MS analysis; format: ADME; settings: liver microsomes
# T5 sequence (P08684 whole entry): as the sequence (P08684 whole entry) above
# [12] = Cmax in Sprague-Dawley rat plasma at 6 mg/kg, po by UPLC-MS/MS analysis; format: ADME, organism-based; design: dose 6 mg/kg, route oral
# In short: (§5)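 Male Sprague-Dawley rats (180-220 g) were fasted overnight with free access to water. Dosing was intravenous (n=2) or oral at 6 mg/kg (n=3). Heparinized blood was drawn from 0 to 1440 min. Plasma was frozen at -20°C, then precipitated with acetonitrile containing internal standard, centrifuged and analysed by UPLC-MS/MS.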
# [13] = Clearance in Sprague-Dawley rat plasma at 1 mg/kg, iv by UPLC-MS/MS analysis; format: ADME, organism-based
# In short: as §5
# CYP3A4 [14] = target: T5, CYP3A4; assay: as §2; format: ADME; settings: liver microsomes
# In short: as §3
# [15] = Oral bioavailability in Sprague-Dawley rat plasma at 6 mg/kg by UPLC-MS/MS analysis; format: ADME, organism-based; settings: Sprague-Dawley, plasma
# In short: as §5
# [16] = AUC (0 to 24 hrs) in Sprague-Dawley rat plasma at 6 mg/kg, po by UPLC-MS/MS analysis; format: ADME, organism-based; design: dose 6 mg/kg, time < 24 hr, route oral
# In short: as §5
# [17] = Volume of distribution at steady state in Sprague-Dawley rat plasma at 1 mg/kg, iv by UPLC-MS/MS analysis; format: ADME, organism-based; settings: read-out: Vdss
# In short: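 Male Sprague-Dawley rats (180-220 g), fasted overnight with water available, dosed iv (n=2). Blood on heparin collected from 0 to 1440 min. Plasma obtained by centrifugation and stored at -20°C. Proteins precipitated with acetonitrile containing internal standard, then UPLC-MS/MS. Vss taken from the iv data.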
# CYP1A2 [18] = target: T2, CYP1A2; assay: (§6) Time dependent irreversible inhibition of CYP1A2 in human liver microsomes at 10 uM preincubated with compound followed by NADPH addition by LC-MS/MS analysis; format: ADME; settings: liver microsomes
# In short: as §3
# CYP2C9 [19] = target: T4, CYP2C9; assay: (§7) Time dependent irreversible inhibition of CYP2C9 in human liver microsomes at 10 uM preincubated with compound followed by NADPH addition by LC-MS/MS analysis; format: ADME; settings: liver microsomes
# In short: as §3
# CYP2C19 [20] = target: T1, CYP2C19; assay: Time dependent irreversible inhibition of CYP2C19 in human liver microsomes at 10 uM preincubated with compound followed by NADPH addition by LC-MS/MS analysis; format: ADME
# In short: as §3
# CYP2D6 [21] = target: T3, CYP2D6; assay: (§8) Time dependent irreversible inhibition of CYP2D6 in human liver microsomes at 10 uM preincubated with compound followed by NADPH addition by LC-MS/MS analysis; format: ADME; settings: liver microsomes
# In short: as §3
# [22] = Half life in Sprague-Dawley rat plasma at 1 mg/kg, iv by UPLC-MS/MS analysis; format: ADME, organism-based
# In short: as §5
# [23] = target: Hepatocyte growth factor receptor (Homo sapiens, UniProt P08581); assay: Inhibition of c-MET (unknown origin) using TK substrate-biotin peptide as substrate preincubated for 5 to 10 mins followed by ATP addition measured after 30 mins by HTRF assay
# Sequence of Hepatocyte growth factor receptor (P08581 whole entry): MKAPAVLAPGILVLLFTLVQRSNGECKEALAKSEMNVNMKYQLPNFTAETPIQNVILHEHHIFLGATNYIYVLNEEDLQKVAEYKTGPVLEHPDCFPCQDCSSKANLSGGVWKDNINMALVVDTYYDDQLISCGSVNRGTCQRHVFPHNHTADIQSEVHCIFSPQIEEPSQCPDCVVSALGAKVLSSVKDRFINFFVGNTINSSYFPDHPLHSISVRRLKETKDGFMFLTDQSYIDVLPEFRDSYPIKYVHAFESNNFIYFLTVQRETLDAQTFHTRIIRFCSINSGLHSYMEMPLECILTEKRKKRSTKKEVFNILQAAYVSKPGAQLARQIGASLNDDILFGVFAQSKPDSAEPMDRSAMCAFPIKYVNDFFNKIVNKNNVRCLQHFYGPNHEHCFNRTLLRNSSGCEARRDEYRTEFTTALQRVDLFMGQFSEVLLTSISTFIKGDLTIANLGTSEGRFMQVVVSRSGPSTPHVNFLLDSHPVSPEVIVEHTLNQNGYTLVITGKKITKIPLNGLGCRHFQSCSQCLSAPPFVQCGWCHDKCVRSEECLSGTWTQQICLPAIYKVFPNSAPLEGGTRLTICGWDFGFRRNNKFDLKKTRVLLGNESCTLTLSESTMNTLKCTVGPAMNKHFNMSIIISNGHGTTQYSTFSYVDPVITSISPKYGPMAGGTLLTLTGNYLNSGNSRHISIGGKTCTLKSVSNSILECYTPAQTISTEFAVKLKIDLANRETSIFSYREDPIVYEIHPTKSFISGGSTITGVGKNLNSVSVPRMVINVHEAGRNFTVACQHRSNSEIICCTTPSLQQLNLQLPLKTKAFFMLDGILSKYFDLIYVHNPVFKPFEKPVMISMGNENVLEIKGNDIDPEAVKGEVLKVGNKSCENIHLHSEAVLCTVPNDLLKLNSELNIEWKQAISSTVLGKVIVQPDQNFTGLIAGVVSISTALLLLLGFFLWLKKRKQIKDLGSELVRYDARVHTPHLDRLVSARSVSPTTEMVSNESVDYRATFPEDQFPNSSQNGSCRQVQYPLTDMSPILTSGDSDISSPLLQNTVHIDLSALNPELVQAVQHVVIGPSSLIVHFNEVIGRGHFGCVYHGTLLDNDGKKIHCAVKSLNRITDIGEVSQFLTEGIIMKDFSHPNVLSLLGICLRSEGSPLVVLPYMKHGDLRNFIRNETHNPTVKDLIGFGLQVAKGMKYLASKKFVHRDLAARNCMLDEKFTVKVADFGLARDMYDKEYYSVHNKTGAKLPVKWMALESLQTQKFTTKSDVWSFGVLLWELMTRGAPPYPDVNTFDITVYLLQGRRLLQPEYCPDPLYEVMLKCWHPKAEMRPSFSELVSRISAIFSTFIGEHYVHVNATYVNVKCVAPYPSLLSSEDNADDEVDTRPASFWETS
# Cytochrome P450 1A2 = Cytochrome P450 1A2 (Homo sapiens, UniProt P05177); assay: as §6; format: ADME; settings: microsomes, 10 µM
# In short: as §3
# Cytochrome P450 2C9 = Cytochrome P450 2C9 (Homo sapiens, UniProt P11712); assay: as §7; format: ADME; settings: microsomes, 10 µM
# Sequence of Cytochrome P450 2C9 (P11712 whole entry): as the sequence (P11712 whole entry) above
# In short: as §3
# Cytochrome P450 2D6 = Cytochrome P450 2D6 (Homo sapiens, UniProt P10635); assay: as §8; format: ADME; settings: microsomes, 10 µM
# Sequence of Cytochrome P450 2D6 (P10635 whole entry): as the sequence (P10635 whole entry) above
# In short: as §3
# Liver = assay: as §4; format: ADME, microsome; settings: microsomes, 0.5 h, 1 µM
"remaining at 0.5 h, 1 µM [1] [%]",microsomal CLint at 1 µM [2] [µL/min/mg],"inhibition at 20 min, 10 µM (CYP2C19 [3]) [%]","inhibition at 20 min, 10 µM (CYP1A2 [4]) [%]",microsomal CLint at 1 µM [5] [µL/min/mg],TDI (Cytochrome P450 3A4),microsomal CLint at 1 µM [6] [µL/min/mg],"remaining at 0.5 h, 1 µM [7] [%]","IC50 (SNU-5; Homo sapiens, SNU-5, 72 h) [nM]","inhibition at 20 min, 10 µM (CYP2D6 [8]) [%]","inhibition at 20 min, 10 µM (CYP2C9 [9]) [%]",IC50 (NCI-H1993) [nM],"remaining at 0.5 h, 1 µM [10] [%]","inhibition at 20 min, 10 µM (CYP3A4 [11]) [%]",bioavailability [15] [%],Structure (SMILES),also measured
99,11,< 50,< 50,50,Active,12,97,0.4,< 50,< 50,0.4,94,< 50,,CC(c1c(F)cc2ncc(-c3cnn(C)c3)cc2c1F)n1nnc2ncc(-c3ccc(C(N)=O)c(F)c3)nc21 (centres undefined),
103,2,< 50,< 50,6,,1,120,0.6,< 50,< 50,0.9,115,< 50,8.2,CC(c1cc2cc(-c3cnn(C)c3)cnc2cc1F)n1nnc2ncc(-c3ccc(C(N)=O)c(F)c3)nc21 (centres undefined),Cmax [12]: 98.9 ng/mL; clearance [13]: 9.33 mL/min/kg; inhibition at 10 µM (CYP3A4 [14]): < 50%; AUC(0-t) at 24 h [16]: 879 ng·h/mL; Vd [17]: 2 L/kg; inhibition at 10 µM (CYP1A2 [18]): < 50%; inhibition at 10 µM (CYP2C9 [19]): < 50%; inhibition at 10 µM (CYP2C19 [20]): < 50%; inhibition at 10 µM (CYP2D6 [21]): < 50%; half-life [22]: 3.2 h
,,,,,,,,,,,0.6,,,8.8,"CC(c1cc2cc(-c3cnn(C)c3)cnc2cc1F)n1nnc2ncc(-c3cnn(CCO)c3)nc21 (single isomer, unassigned; enantiomer 2)",IC50 [23]: 0.48 nM; IC50 (SNU-5; snu-5): 0.6 nM
98,3,< 50,< 50,30,Active,10,120,0.7,< 50,< 50,0.9,,< 50,,CC(c1ccc2ncc(-c3cnn(C)c3)cc2c1)n1nnc2ncc(-c3ccc(C(N)=O)c(F)c3)nc21 (centres undefined),TDI (Cytochrome P450 1A2): Active; TDI (Cytochrome P450 2C9): Active; TDI (Cytochrome P450 2D6): Active; Drug recovery (Liver): 128%
